# Assays:
# [1] = molecular target: T1, GABA-A receptor; alpha-1/beta-2/gamma-2 (Homo sapiens) (UniProt P14867+P47870+P18507); experiment: Modulatory activity at human GABAA alpha-1-beta-2-gamma-2L receptor expressed in Xenopus laevis oocytes assessed as potentiation of GABA EC5-induced currents at 30 uM by two-electrode voltage clamp assay; type: cell-based; conditions: Oocyte
# Method in brief: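 Stage V–VI oocytes were injected with 2–3 ng cRNA (α:β:γ 1:1:2) and kept 3–4 days at 16 °C in ND96 with pyruvate, theophylline and gentamycin. Two-electrode voltage clamp was run in ND96 at pH 7.5 with 3 M KCl electrodes. Test drug was co-applied with GABA EC5, with a 5–10 min washout between applications. Currents were normalised to a reference modulator at the same concentration on the same cell (n ≤ 5).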
# [2] = molecular target: T2, GABA-A receptor; alpha-1/beta-2/gamma-2 (Homo sapiens, UniProt P14867+P18507+P47870); experiment: Modulatory activity at human GABAA alpha-1-beta-2-gamma-2L receptor expressed in Xenopus laevis oocytes assessed as potentiation of GABA EC5-induced currents by two-electrode voltage clamp assay; type: cell-based, Oocyte
# T2 sequence (P14867 whole entry): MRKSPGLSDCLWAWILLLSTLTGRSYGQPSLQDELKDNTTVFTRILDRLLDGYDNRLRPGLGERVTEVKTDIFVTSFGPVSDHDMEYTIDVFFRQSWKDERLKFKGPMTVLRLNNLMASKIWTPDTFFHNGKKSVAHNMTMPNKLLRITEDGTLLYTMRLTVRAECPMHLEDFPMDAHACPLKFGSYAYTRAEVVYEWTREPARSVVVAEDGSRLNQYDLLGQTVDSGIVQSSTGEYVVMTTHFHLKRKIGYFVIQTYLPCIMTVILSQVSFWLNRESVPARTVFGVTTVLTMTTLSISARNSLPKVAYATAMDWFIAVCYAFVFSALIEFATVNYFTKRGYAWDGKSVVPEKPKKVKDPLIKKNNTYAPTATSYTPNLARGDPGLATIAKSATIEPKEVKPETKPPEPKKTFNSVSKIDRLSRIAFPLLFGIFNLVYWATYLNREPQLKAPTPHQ
# T2 sequence (P47870 whole entry): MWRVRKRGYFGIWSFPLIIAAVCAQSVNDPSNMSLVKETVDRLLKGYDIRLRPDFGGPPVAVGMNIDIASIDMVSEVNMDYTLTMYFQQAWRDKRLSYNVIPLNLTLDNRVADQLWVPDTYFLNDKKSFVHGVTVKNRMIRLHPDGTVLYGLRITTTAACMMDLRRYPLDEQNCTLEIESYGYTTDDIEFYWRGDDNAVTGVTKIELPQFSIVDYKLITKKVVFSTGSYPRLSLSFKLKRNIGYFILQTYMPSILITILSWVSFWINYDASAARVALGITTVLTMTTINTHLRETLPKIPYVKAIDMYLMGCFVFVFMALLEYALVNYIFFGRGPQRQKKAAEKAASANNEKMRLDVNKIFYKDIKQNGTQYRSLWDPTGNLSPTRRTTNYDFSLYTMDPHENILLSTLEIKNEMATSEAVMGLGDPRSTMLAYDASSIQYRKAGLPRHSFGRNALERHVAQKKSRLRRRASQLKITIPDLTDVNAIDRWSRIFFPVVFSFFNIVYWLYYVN
# T2 sequence (P18507 whole entry): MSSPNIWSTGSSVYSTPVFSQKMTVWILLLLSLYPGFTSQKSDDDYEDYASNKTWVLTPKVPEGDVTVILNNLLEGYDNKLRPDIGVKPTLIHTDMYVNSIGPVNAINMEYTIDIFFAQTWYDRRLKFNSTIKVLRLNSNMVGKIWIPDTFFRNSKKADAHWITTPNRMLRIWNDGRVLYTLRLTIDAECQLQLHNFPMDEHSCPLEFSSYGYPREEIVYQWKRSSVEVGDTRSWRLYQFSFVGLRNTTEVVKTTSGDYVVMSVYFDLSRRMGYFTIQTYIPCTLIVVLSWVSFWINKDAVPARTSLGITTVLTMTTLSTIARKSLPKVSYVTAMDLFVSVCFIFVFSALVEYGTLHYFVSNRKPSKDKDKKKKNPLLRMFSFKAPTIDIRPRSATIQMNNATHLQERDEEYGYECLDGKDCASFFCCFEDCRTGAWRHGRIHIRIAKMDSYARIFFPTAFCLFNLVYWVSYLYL
# Method in brief: (§1)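 Oocytes were injected with cRNA (α:β:γ 1:1:2) and incubated 3–4 days at 16 °C in ND96. TEVC was run in ND96 at pH 7.5, co-applying the drug at a range of concentrations with GABA EC5, with a 5–10 min washout between applications. Potentiation = (Idrug − IGABA) × 100/IGABA. Data are mean ± SEM, n ≥ 8, from at least two oocyte batches.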
# [3] = molecular target: T1, GABA-A receptor; alpha-1/beta-2/gamma-2 (Homo sapiens); experiment: Modulatory activity at human GABAA alpha-1-beta-2-gamma-2L receptor expressed in Xenopus laevis oocytes assessed as potentiation of GABA EC5-induced currents at 30 uM by two-electrode voltage clamp assay relative to untreated control; type: cell-based; conditions: Oocyte; method in brief: as §1
# [4] = molecular target: T1, GABA-A receptor; alpha-1/beta-2/gamma-2 (Homo sapiens); experiment: Modulatory activity at human GABAA alpha-1-beta-2-gamma-2L receptor expressed in Xenopus laevis oocytes assessed as potentiation of GABA EC5-induced currents at 50 uM by two-electrode voltage clamp assay relative to untreated control; type: cell-based; conditions: Oocyte; method in brief: as §1
Activity [1],further results,SMILES
< 50%,–,CC(=O)O[C@H]1Cc2ccccc2O[C@@H]1c1ccc(OCc2ccccc2)cc1
< 50%,–,COc1ccc([C@@H]2Oc3cc(OCc4ccccc4)ccc3C[C@H]2OC(C)=O)cc1
< 50%,–,COc1ccc([C@H]2Oc3ccccc3C[C@H]2OC(C)=O)cc1
> 50%,EC50 [2]: 15 µM,COc1ccc([C@@H]2Oc3ccc(OC)cc3C[C@H]2OC(C)=O)cc1
< 50%,–,COc1ccc([C@H]2Oc3ccc(OC)cc3C[C@H]2OC(C)=O)cc1
< 50%,–,COc1ccc([C@@H]2Oc3ccccc3C[C@H]2O)cc1
> 50%,–,COc1cc([C@@H]2Oc3ccccc3C[C@H]2OC(C)=O)cc(Br)c1OC
< 50%,–,COc1ccc([C@H]2Oc3cc(OCc4ccccc4)ccc3C[C@@H]2OC(C)=O)cc1OC
< 50%,–,COc1ccc([C@@H]2Oc3ccccc3C[C@@H]2OC(C)=O)cc1
> 50%,–,COc1ccc([C@@H]2Oc3ccc(C)cc3C[C@H]2OC(C)=O)cc1OC
< 50%,–,COc1ccc([C@H]2Oc3ccc(C)cc3C[C@@H]2OC(C)=O)cc1OC
< 50%,–,COc1ccc([C@H]2Oc3cc(OCc4ccccc4)ccc3C[C@H]2OC(C)=O)cc1
< 50%,–,CC(=O)O[C@H]1Cc2ccccc2O[C@H]1c1ccc(O)cc1
> 50%,–,CC(=O)O[C@@H]1Cc2ccccc2O[C@H]1c1ccc2c(c1)OCO2
< 50%,–,COc1ccc([C@@H]2Oc3cc(OCc4ccccc4)ccc3C[C@H]2OC(C)=O)cc1OC
> 50%,–,COc1ccc([C@H]2Oc3ccccc3C[C@@H]2OC(C)=O)cc1OC
> 50%,EC50 [2]: 6.68 µM; fold change (FC) [3]: 14.7,COc1ccc([C@@H]2Oc3ccccc3C[C@H]2OC(C)=O)cc1OC
700%,EC50 [2]: 13.7 µM; fold change (FC) [4]: 8.5,COc1ccc([C@@H]2Oc3ccccc3C[C@H]2OC(C)=O)cc1
< 50%,–,COc1ccc([C@H]2Oc3cc(O)ccc3C[C@@H]2OC(C)=O)cc1OC
< 50%,–,COc1ccc([C@@H]2Oc3ccccc3C[C@@H]2OC(C)=O)cc1OC
> 50%,–,COc1ccc([C@H]2Oc3ccccc3C[C@@H]2OC(C)=O)cc1
< 50%,–,CC(=O)O[C@H]1Cc2ccccc2O[C@H]1c1ccc(OCc2ccccc2)cc1
> 50%,–,CC(=O)O[C@H]1Cc2ccccc2O[C@@H]1c1ccc2c(c1)OCO2
< 50%,–,COc1ccc([C@@H]2Oc3cc(O)ccc3C[C@@H]2OC(C)=O)cc1
< 50%,–,CC(=O)O[C@H]1Cc2ccccc2O[C@@H]1c1ccc(O)cc1
< 50%,–,COc1ccc([C@H]2Oc3ccccc3C[C@H]2O)cc1
> 50%,EC50 [2]: 12.1 µM; fold change (FC) [3]: 12,COc1ccc([C@@H]2Oc3cc(O)ccc3C[C@H]2OC(C)=O)cc1OC
> 50%,fold change (FC) [4]: 10.5,COc1ccc([C@@H]2Oc3cc(O)ccc3C[C@H]2OC(C)=O)cc1
